Data set [1] concerns the target T1, Beta-3 adrenergic receptor (Homo sapiens, UniProt P13945). The experiment in a line: Stimulated increase in cAMP in CHO cells expressing human beta-3 receptor. It is filed as functional, cell-based.
Target sequence in this assay (P13945 whole entry): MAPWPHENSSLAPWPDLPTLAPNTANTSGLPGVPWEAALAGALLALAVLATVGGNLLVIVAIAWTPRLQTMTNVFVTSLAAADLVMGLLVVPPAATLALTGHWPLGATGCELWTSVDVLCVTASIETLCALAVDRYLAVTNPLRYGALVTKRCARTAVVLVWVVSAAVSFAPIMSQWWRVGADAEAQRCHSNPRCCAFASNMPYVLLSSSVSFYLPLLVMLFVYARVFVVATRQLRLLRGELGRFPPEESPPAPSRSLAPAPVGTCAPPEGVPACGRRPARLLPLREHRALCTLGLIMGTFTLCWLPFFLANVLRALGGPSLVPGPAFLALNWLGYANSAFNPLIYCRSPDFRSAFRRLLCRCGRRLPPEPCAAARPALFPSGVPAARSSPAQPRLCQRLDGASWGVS
Data set [2] concerns the target T1, Beta-3 adrenergic receptor. The experiment in a line: Percent increase in adenylyl cyclase activation in CHO cells expressing human beta-3 adrenergic receptor. It counts as functional, cell-based. In outline: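 Functional adenylyl cyclase stimulation via the β3 receptor. Activation expressed as percent of the maximal stimulation produced by isoproterenol.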
Target sequence in this assay (P13945 whole entry, looked up): as the sequence (P13945 whole entry) above

Data set [3] concerns the target Beta-1 adrenergic receptor (Homo sapiens, UniProt P08588). The experiment in a line: Binding affinity (measured using [125I]iodocyanopindolol) against human Beta-1 adrenergic receptor expressed in CHO cells. It is filed as cell-based. In outline: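 Membranes from CHO cells expressing cloned human β1 receptor; competition binding against 125I-iodocyanopindolol.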

In data set [4] the target is Beta-2 adrenergic receptor (Homo sapiens, UniProt P07550). Briefly: Binding affinity against human Beta-2 adrenergic receptor expressed in CHO cells using [125I]iodocyanopindolol. It counts as cell-based.
Beta-2 adrenergic receptor, sequence (P07550 whole entry): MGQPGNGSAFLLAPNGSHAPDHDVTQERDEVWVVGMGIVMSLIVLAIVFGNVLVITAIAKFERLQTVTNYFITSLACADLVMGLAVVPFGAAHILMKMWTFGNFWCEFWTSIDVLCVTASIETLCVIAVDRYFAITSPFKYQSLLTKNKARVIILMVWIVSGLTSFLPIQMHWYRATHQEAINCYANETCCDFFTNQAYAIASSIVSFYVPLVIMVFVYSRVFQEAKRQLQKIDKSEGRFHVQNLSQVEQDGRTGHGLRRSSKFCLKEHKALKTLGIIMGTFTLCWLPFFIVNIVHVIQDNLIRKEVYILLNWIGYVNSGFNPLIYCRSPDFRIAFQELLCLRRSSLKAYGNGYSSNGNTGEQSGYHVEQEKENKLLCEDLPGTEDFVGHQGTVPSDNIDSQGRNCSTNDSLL
The nature of data set [5]: Bioavailability after peroral administration in dogs. It counts as ADME, organism-based, Canis lupus familiaris. Particulars: dog, in vivo, po. The method, boiled down: (§1)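 Beagle dogs dosed orally at 10 mg/kg (solution in 0.5% methylcellulose/0.02% sodium lauryl sulfate with 2 equiv HCl) and iv at 3 mg/kg (PEG400/ethanol/normal saline 60:20:20 v/v/v). Blood taken predose and at 5 (iv only), 15, 30 min, 1, 2, 6, 8, 24 h. Plasma drug measured by LC/MS/MS.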

A short description of data set [6]: Oral bioavailability in dog. Particulars: in vivo. It is filed as ADME, organism-based, Canis lupus familiaris. The method, boiled down:
as §1

Data set [7] in a line: Half life period was determined. It is filed as ADME, organism-based, Canis lupus familiaris. The note with it: dog, in vivo. The method, boiled down:
as §1

In general, EC50 refers to the concentration at which the effect is half-maximal. As usually defined, the IC50 is the midpoint of a concentration-inhibition curve. Low values mean inhibition by little substance, high ones a need for much substance. What is called bioavailability is dose-corrected exposure relative to a reference, in per cent. High values mean much systemic uptake, low ones little systemic uptake. Usually half-life stands for the time in which the quantity being followed falls by half. A high value points to slow loss.

Beta-1 adrenergic receptor, sequence (P08588 whole entry): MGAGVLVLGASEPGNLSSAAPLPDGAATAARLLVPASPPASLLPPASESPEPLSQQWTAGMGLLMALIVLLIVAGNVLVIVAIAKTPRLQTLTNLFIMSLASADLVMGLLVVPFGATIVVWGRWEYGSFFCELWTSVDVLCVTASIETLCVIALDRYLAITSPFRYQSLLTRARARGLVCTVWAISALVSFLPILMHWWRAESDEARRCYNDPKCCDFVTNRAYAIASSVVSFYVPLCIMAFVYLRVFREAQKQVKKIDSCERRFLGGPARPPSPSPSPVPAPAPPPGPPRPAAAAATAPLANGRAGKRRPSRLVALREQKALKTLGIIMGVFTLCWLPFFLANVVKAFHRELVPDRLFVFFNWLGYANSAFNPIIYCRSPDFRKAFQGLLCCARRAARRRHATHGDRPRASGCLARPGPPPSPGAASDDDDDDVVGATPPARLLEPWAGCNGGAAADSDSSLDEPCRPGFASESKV

In turn, `O=S(=O)(Nc1ccc(CCNC[C@H](O)c2cccnc2)cc1)c1ccc(-c2nc(CCCC3CCCC3)cs2)cc1` came in with an EC50 in data set [1] of 0.026 µM. For the same compound, the Max stimulation in data set [2] was 95%. For the same compound, the IC50 was determined as 7 µM in data set [3] and 3 µM in data set [4].
The compound `O=S(=O)(Nc1ccc(CCNC[C@H](O)c2cccnc2)cc1)c1ccc(-c2nc(-c3ccc4ccccc4c3)cs2)cc1` returned an EC50 in data set [1] of 0.002 µM. Moreover, in data set [2], the Max stimulation stood at 100%. The IC50 in data set [3] was found to be 13 µM; in data set [4] it was 6.3 µM.
With `O=S(=O)(Nc1ccc(CCNC[C@H](O)c2cccnc2)cc1)c1ccc(Cc2nc(Cc3ccc4ccccc4c3)cs2)cc1`, the response in data set [1] was half-maximal at 0.012 µM (EC50). The compound further registered a Max stimulation in data set [2] of 83%. Also, the results for the IC50 in data set [3] and in data set [4] were 2.5 µM and 2 µM, respectively.
Regarding `O=S(=O)(Nc1ccc(CCNC[C@H](O)c2cccnc2)cc1)c1ccc(-c2nc(-c3c[nH]c4ccccc34)cs2)cc1`, the EC50 in data set [1] was determined as 0.0049 µM. In data set [2], this compound gave a Max stimulation of 100%. The IC50 in data set [3] was 30 µM; in data set [4] it was 50 µM.
In data set [2], `O=S(=O)(Nc1ccc(CCNC[C@H](O)c2cccnc2)cc1)c1ccc(-c2nc(-c3ccc(F)c(F)c3)cs2)cc1` returned a Max stimulation of 92%. For the same compound, the bioavailability in data set [5] is 36%.
On to `O=S(=O)(Nc1ccc(CCNC[C@H](O)c2cccnc2)cc1)c1ccc(-c2nc(-c3ccc(O)cc3)cs2)cc1`, for which, in data set [1], the half-maximal effective concentration (EC50) amounted to 0.045 µM. In data set [2], this compound displayed a Max stimulation of 58%. Moreover, the values for the IC50 in data set [3] and in data set [4] were 1.1 µM and 5.7 µM, respectively.
Take `CCCCCCCCc1csc(N2CCc3cc(S(=O)(=O)Nc4ccc(CCNC[C@H](O)c5cccnc5)cc4)ccc32)n1`: the bioavailability in data set [6] came out at 13%.
Consider `O=S(=O)(Nc1ccc(CCNC[C@H](O)c2cccnc2)cc1)c1ccc(-c2nc(Cc3ccc4ccccc4c3)cs2)cc1`, for which the response in data set [1] was half-maximal at 0.005 µM (EC50). In data set [2], this compound showed a Max stimulation of 75%. The IC50 in data set [3] came out at 3.3 µM; in data set [4], 2.3 µM.
In turn, `O=S(=O)(Nc1ccc(CCNC[C@H](O)c2cccnc2)cc1)c1ccc(-c2nc(-c3cc4ccccc4s3)cs2)cc1` registered an EC50 in data set [1] of 0.0058 µM. The same compound gave a Max stimulation in data set [2] of 94%. For the same compound, the IC50 in data set [3] was 100 µM; in data set [4], 93 µM.
In the case of `O=c1n(CCCC2CCCC2)nnn1-c1ccc(S(=O)(=O)Nc2ccc(CCNC[C@H](O)c3cccnc3)cc2)cc1`, in data set [7], the half-life is 3.6 h.
In data set [1], `O=S(=O)(Nc1ccc(CCNC[C@H](O)c2cccnc2)cc1)c1ccc(-c2nc(-c3cc4ccccc4o3)cs2)cc1` gave an EC50 of 0.0091 µM. In data set [2], this compound registered a Max stimulation of 91%. For the same compound, the IC50 came out at 90 µM in data set [3] and 49 µM in data set [4].
`CCCCCCc1ccc(-c2csc(-c3ccc(S(=O)(=O)Nc4ccc(CCNC[C@H](O)c5cccnc5)cc4)cc3)n2)cc1` had an EC50 in data set [1] of 0.0012 µM. Also, in data set [2], the Max stimulation was 84%. Also, the concentration for half-maximal inhibition (IC50) in data set [3] is 52 µM; in data set [4], 90 µM.
As for `O=S(=O)(Nc1ccc(CCNC[C@H](O)c2cccnc2)cc1)c1ccc(-c2nc(-c3cnc4ccccc4c3)cs2)cc1`, in data set [1], the EC50 is 0.0073 µM. Also, the Max stimulation in data set [2] came out at 79%. For the same compound, the figures for the half-inhibitory concentration (IC50) in data set [3] and in data set [4] were 19 µM and 47 µM, respectively.
For `O=S(=O)(Nc1ccc(CCNC[C@H](O)c2cccnc2)cc1)c1ccc(-c2nc(CCc3ccccc3)cs2)cc1` the same measures were 0.033 µM, 70%, 9 µM and 0.91 µM.
In data set [1], `CCCCCCCCc1csc(-c2ccc(S(=O)(=O)Nc3ccc(CCNC[C@H](O)c4cccnc4)cc3)cc2)n1` yielded an EC50 of 0.01 µM. The Max stimulation in data set [2] amounted to 84%. Further, the IC50 in data set [3] amounted to 3.7 µM; in data set [4] it was 3 µM.
`O=S(=O)(Nc1ccc(CCNC[C@H](O)c2cccnc2)cc1)c1ccc(-c2nc(-c3cccnc3)cs2)cc1` had an EC50 in data set [1] of 0.04 µM. In data set [2], this compound returned a Max stimulation of 69%. The IC50 in data set [3] turned out to be 7 µM; in data set [4], 3 µM.
The corresponding values for `O=S(=O)(Nc1ccc(CCNC[C@H](O)c2cccnc2)cc1)c1ccc(-c2nc(Cc3ccc(F)cc3)cs2)cc1` are 0.0062 µM, 57%, 3 µM and 2.5 µM.
The corresponding values for `CC(=O)NCCCCCc1csc(-c2ccc(S(=O)(=O)Nc3ccc(CCNC[C@H](O)c4cccnc4)cc3)cc2)n1` are 0.05 µM, 82%, 50 µM and 16 µM.
`CCCCCCCCc1csc(Cc2ccc(S(=O)(=O)Nc3ccc(CCNC[C@H](O)c4cccnc4)cc3)cc2)n1`: the midpoint of the response in data set [1], the EC50, lay at 0.0098 µM. In data set [2], the Max stimulation amounted to 79%. Moreover, the IC50 stood at 0.85 µM in data set [3] and 1 µM in data set [4].
In turn, `O=S(=O)(Nc1ccc(CCNC[C@H](O)c2cccnc2)cc1)c1ccc(-c2nc(-c3ccccn3)cs2)cc1` yielded an EC50 in data set [1] of 0.022 µM. Also, in data set [2], the Max stimulation stood at 100%. Moreover, the IC50 in data set [3] was 6.5 µM; in data set [4], 4 µM.
In data set [1], `O=S(=O)(Nc1ccc(CCNC[C@H](O)c2cccnc2)cc1)c1ccc(-c2nc(-c3ccc4ncccc4c3)cs2)cc1` gave an EC50 of 0.0027 µM. Besides, the Max stimulation in data set [2] was found to be 97%. In addition, the figures for the half-inhibitory concentration (IC50) in data set [3] and in data set [4] were 6 µM and 8 µM, respectively.
In data set [1], `CCCCCCc1csc(-c2ccc(S(=O)(=O)Nc3ccc(CCNC[C@H](O)c4cccnc4)cc3)cc2)n1` gave an EC50 of 0.051 µM. Also, the Max stimulation in data set [2] came to 69%. Besides, the concentration for half-maximal inhibition (IC50) in data set [3] turned out to be 40 µM; in data set [4], 0.62 µM.
The compound `O=S(=O)(Nc1ccc(CCNC[C@H](O)c2cccnc2)cc1)c1ccc(-c2nc(-c3ccc(F)cc3)cs2)cc1` returned an EC50 in data set [1] of 0.0095 µM. This compound also showed a Max stimulation in data set [2] of 81%. For the same compound, the figures for the IC50 in data set [3] and in data set [4] were 1.5 µM and 1.9 µM, respectively.
In turn, `CC(C)(C)c1ccc(-c2csc(-c3ccc(S(=O)(=O)Nc4ccc(CCNC[C@H](O)c5cccnc5)cc4)cc3)n2)cc1` registered an EC50 in data set [1] of 0.0024 µM. The compound also yielded a Max stimulation in data set [2] of 100%. For the same compound, the IC50 in data set [3] worked out at 1.6 µM; in data set [4] it was 2 µM.
Turning to `CC(=O)Nc1ccc(-c2csc(-c3ccc(S(=O)(=O)Nc4ccc(CCNC[C@H](O)c5cccnc5)cc4)cc3)n2)cc1`, a half-maximal effect in data set [1] (EC50) was put at 0.045 µM. The compound also returned a Max stimulation in data set [2] of 82%. Moreover, the IC50 was 0.96 µM in data set [3] and 2.1 µM in data set [4].
